Results collected from several papers.
Each line is one published result; the experiments were not run side by side.
Target: Aurora kinase C (AURKC, Homo sapiens, UniProt Q9UQB9)
Sequence (Q9UQB9 1-309, as in one of the studies): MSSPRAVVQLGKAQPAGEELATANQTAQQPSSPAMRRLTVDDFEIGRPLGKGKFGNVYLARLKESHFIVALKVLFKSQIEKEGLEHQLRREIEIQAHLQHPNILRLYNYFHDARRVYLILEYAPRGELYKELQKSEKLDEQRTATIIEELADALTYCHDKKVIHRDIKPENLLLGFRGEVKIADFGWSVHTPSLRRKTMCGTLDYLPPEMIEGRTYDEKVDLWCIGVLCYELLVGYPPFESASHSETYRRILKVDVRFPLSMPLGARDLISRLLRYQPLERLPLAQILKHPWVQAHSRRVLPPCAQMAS

Structure (SMILES)	effect on	technique	concentration	remaining binding [%]
Cn1nc(C(F)(F)F)cc1-c1cnc(N2CCc3cc(S(=O)(=O)Nc4c(F)cc(Cl)cc4F)cc(N4CCCC4=O)c32)nc1	cell-free assay	competition with immobilised ligand	1 µM	100
C=CC(=O)N1CCC(C(=O)NCC(=O)N2CCN(c3nc(-c4cnc(N)nc4C(F)F)nc(N4CCOCC4)n3)CC2)CC1	binding	competition with immobilised ligand	1 µM	100
COc1cnc(Nc2cccc(S(N)(=O)=O)c2)nc1N1CCN(c2ccccc2)C(=O)C1	binding	competition with immobilised ligand	1 µM	97
CNC(=O)Nc1ccc2c(c1)CC[C@@]21OC(=O)N(CC(=O)N(Cc2ccc(F)cc2)[C@@H](C)C(F)(F)F)C1=O	cell-free assay	competition with immobilised ligand	1 µM	100
C[C@@H]1CCN(c2nccc(-c3cnn4ncccc34)n2)C1	binding		1 µM	98
COc1ccc2c(O[C@@H]3C[C@H]4C(=O)N[C@]5(C(=O)O)CC5/C=C\CCCCC[C@H](NC(=O)OC5CCCC5)C(=O)N4C3)cc(-c3csc(NC(=O)C(C)C)n3)nc2c1C (stereo partly shown)	cell-free assay	competition with immobilised ligand	1 µM	96
COc1ccnn2ncc(-c3ccnc(N(C)C)n3)c12	binding		1 µM	100
Nc1ncc2c(n1)-c1c([nH]c3ccc(C#CC4CC4)cc13)CCCC2	binding	competition with immobilised ligand	1 µM	86
CO[C@H]1CC[C@H](CNc2ccc(S(=O)(=O)NC(=O)c3ccc(N4CCN(CC5=C(c6ccc(Cl)cc6)CC(C)(C)CC5)CC4)cc3Oc3cnc4[nH]ccc4c3)cc2[N+](=O)[O-])CC1	cell-free assay	competition with immobilised ligand	1 µM	87
O=C(Nc1c[nH]nc1C(=O)NC1CCNCC1)c1cc(F)cc(F)c1	binding	competition with immobilised ligand	1 µM	84
CN(C)c1nccc(-c2cnn3ncccc23)n1	binding		1 µM	100
O=C(O)[C@@H]1[C@@H](Cn2nnc3ccccc3c2=O)CC[C@H]1C(=O)c1ccc(OCCC2CCOCC2)cc1	cell-free assay	competition with immobilised ligand	1 µM	100
O=C(NCCCN1CCOCC1)c1ccc(Nc2nccc(-c3cc4ccccc4s3)n2)cc1	binding	competition with immobilised ligand	1 µM	32
CN(C)c1ncc(F)c(-c2cnn3ncccc23)n1	binding		1 µM	100
COc1ncc2cc3ccccc3nc2c1C#N	cell-free assay	competition with immobilised ligand	5 µM	100
C[C@@H](c1ccc(-n2cnc3c(N)ncnc32)cc1)N1CCc2nn(C)c(Cc3ccccc3)c2C1=O	binding	competition with immobilised ligand	0.1 µM	79
CS(=O)(=O)c1cc(C2(NC(=O)c3cncc4c3cnn4-c3ccc(F)cc3)CC2)ccn1	cell-free assay	competition with immobilised ligand	1 µM	100
O=C(NCCCN1CCOCC1)c1ccc(Nc2ncc(Cl)c(-c3ccc(Cl)s3)n2)cc1	binding	competition with immobilised ligand	1 µM	5.5
N[C@@H]1CCN(c2nccc(-c3cnn4ncccc34)n2)C1	binding		1 µM	100
O=C(c1ccc(Nc2ncc(Cl)c(-c3cc4ccccc4s3)n2)cc1)N1CCC(N2CCCC2)CC1	binding	competition with immobilised ligand	1 µM	1.8
c1cnn2ncc(-c3ccnc(N4CCC45COC5)n3)c2c1	binding		1 µM	96
O=C(N1CCS(=O)(=O)CC1)N1C[C@H](c2ccc(OC(F)(F)F)cc2)C[C@H](c2nc(C3CC3)no2)C1	cell-free assay	competition with immobilised ligand	1 µM	99
